For five compounds, MIC results are on record in ChEMBL document CHEMBL1125626, “Synthesis and structure-activity relationship of new cephalosporins with amino heterocycles at C-7. Dependence of the antibacterial spectrum and beta-lactamase stability on the pKa of the C-7 heterocycle” (1991).

The subject of test [1] is Escherichia coli. The test is described as follows: Minimum inhibitory concentration against Escherichia coli DC2 (inoculum, 10e4 cfu per spot). It counts as functional. A digest of the protocol: (§1)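 MIC in µg/mL, determined in Jewell and Permain growth medium with spot inoculation at 10^4 cfu per spot. P99 is described as a constitutive type I lactamase producer.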
In test [2] the test system is Escherichia coli. The test is described as follows: Minimum inhibitory concentration against Escherichia coli DCO (inoculum, 10e4 cfu per spot). It counts as functional. A digest of the protocol: as §1
Test [3] concerns Escherichia coli. The test is described as follows: Minimum inhibitory concentration against Escherichia coli A8 (inoculum, 10e5 cfu per spot). It counts as functional. A digest of the protocol: (§2)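 MIC in µg/mL, determined in Jewell and Permain growth medium with spot inoculation at 10^5 cfu per spot.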
For test [4], the system named is Enterobacter cloacae. The test is described as follows: Minimum inhibitory concentration against Enterobacter cloacae A13 (inoculum, 10e5 cfu per spot). It counts as functional. A digest of the protocol:
as §2

Test [5] deals with Enterobacter cloacae. The test is described as follows: Minimum inhibitory concentration against Enterobacter cloacae P99 (inoculum, 10e4 cfu per spot). It counts as functional. A digest of the protocol: as §1
The test system of test [6] is Klebsiella aerogenes. The test is described as follows: Minimum inhibitory concentration against Klebsiella aerogenes X5L (inoculum, 10e4 cfu per spot). It is filed as functional. A digest of the protocol: as §1
Test [7] has as its system Klebsiella aerogenes. The test is described as follows: Minimum inhibitory concentration against Klebsiella aerogenes X6 (inoculum, 10e4 cfu per spot). It counts as functional. A digest of the protocol:
as §1

In test [8] the test system is Klebsiella pneumoniae. The test is described as follows: Minimum inhibitory concentration against Klebsiella pneumoniae A24 (inoculum, 10e5 cfu per spot). It is filed as functional. A digest of the protocol: as §2
For test [9], the system named is Proteus mirabilis. The test is described as follows: Minimum inhibitory concentration against Proteus mirabilis A18(inoculum, 10e5 cfu per spot). It counts as functional. A digest of the protocol:
as §2

In test [10] the test system is Pseudomonas aeruginosa. The test is described as follows: Minimum inhibitory concentration against Pseudomonas aeruginosa A21 (inoculum, 10e5 cfu per spot). It is filed as functional. A digest of the protocol:
as §2

For test [11], the system named is Staphylococcus aureus. The test is described as follows: Minimum inhibitory concentration against Staphylococcus aureus A4 (inoculum, 10e5 cfu per spot). It is filed as functional. A digest of the protocol:
as §2

The subject of test [12] is Staphylococcus aureus. The test is described as follows: Minimum inhibitory concentration against Staphylococcus aureus A6 (inoculum, 10e5 cfu per spot). It is filed as functional. A digest of the protocol:
as §2

Test [13] concerns Streptococcus pyogenes. The test is described as follows: Minimum inhibitory concentration against Streptococcus pyogenes (inoculum, 10e5 cfu per spot) A1. It is filed as functional. A digest of the protocol: as §2
Test [14] has as its system Serratia marcescens. The test is described as follows: Minimum inhibitory concentration against Serratia marcescens A16 (inoculum, 10e5 cfu per spot). It counts as functional. A digest of the protocol: as §2
The subject of test [15] is Enterobacter cloacae. The test is described as follows: Minimum inhibitory concentration against Enterobacter cloacae P99 (inoculum, 10e4 cfu per spot)(type I lactamase producer). It is filed as functional. A digest of the protocol: as §1
Test [16] concerns Escherichia coli. The test is described as follows: Minimum inhibitory concentration against Escherichia coli X4 (inoculum, 10e4 cfu per spot).
Test [17] relates to Proteus vulgaris. The test is described as follows: Minimum inhibitory concentration against Proteus vulgaris Pv9 (inoculum, 10e5 cfu per spot).
Test [18] has as its system Escherichia coli. The test is described as follows: Minimum inhibitory concentration against Escherichia coli TEM X3 (inoculum, 10e4 cfu per spot)(TEM I type lactamase producer).
Test [19] has as its system Proteus mirabilis. The test is described as follows: Minimum inhibitory concentration against Proteus mirabilis A18 (inoculum, 10e5 cfu per spot). It counts as functional. A digest of the protocol:
as §2

Molecules are shown by their SMILES. Values after ≈ are worked out from the molar mass of the structure shown. Some results are limits rather than exact numbers.

Consider `CC(=O)OCC1=C(C(=O)OC(c2ccccc2)c2ccccc2)N2C(=O)[C@@H](Nc3nc4ccccc4[nH]3)C2SC1` (stereo not given in full), for which the MIC (commonly the lowest concentration found to suppress growth) is less than 0.03 µg/mL in [1]; 0.5 µg/mL (≈ 0.902 µM) in test [2]; 2 µg/mL (≈ 3.61 µM) in [3]; not below 128 µg/mL in test [4]; 2 µg/mL (≈ 3.61 µM) in test [5]; not below 128 µg/mL in [6]. The MIC in test [7] was 2 µg/mL (≈ 3.61 µM); in test [8], 1 µg/mL (≈ 1.8 µM); in test [9], 4 µg/mL (≈ 7.21 µM); in test [10], not below 128 µg/mL; in [11], 8 µg/mL (≈ 14.4 µM); in [12], 2 µg/mL (≈ 3.61 µM). Further, the MIC was 2 µg/mL (≈ 3.61 µM) in test [13]; 64 µg/mL (≈ 115 µM) in [14]; not below 128 µg/mL in [15]; 0.25 µg/mL (≈ 0.451 µM) in test [16]; 64 µg/mL (≈ 115 µM) in [17]; 2 µg/mL (≈ 3.61 µM) in [18].
As to `CC(=O)OCC1=C(C(=O)OC(c2ccccc2)c2ccccc2)N2C(=O)[C@@H](Nc3nc4cc(C(F)(F)F)ccc4[nH]3)C2SC1` (stereo not given in full), the minimal inhibitory concentration (MIC) in [1] was 0.12 µg/mL (≈ 0.193 µM); in test [2], 32 µg/mL (≈ 51.4 µM); in test [3] it was 32 µg/mL (≈ 51.4 µM); in test [4], more than 256 µg/mL; in test [5], 32 µg/mL (≈ 51.4 µM); in test [6], more than 256 µg/mL. For the same compound, the MIC in test [7] was 64 µg/mL (≈ 103 µM); in test [8], 32 µg/mL (≈ 51.4 µM); in [19], 128 µg/mL (≈ 206 µM); in test [10], more than 256 µg/mL; in test [11], 128 µg/mL (≈ 206 µM); in [12] it was 2 µg/mL (≈ 3.21 µM). The MIC was 1 µg/mL (≈ 1.61 µM) in [13]; more than 256 µg/mL in [14]; more than 256 µg/mL in test [15]; 32 µg/mL (≈ 51.4 µM) in test [16]; more than 256 µg/mL in [17]; 32 µg/mL (≈ 51.4 µM) in [18].
As to `Cn1nnnc1SCC1=C(C(=O)OC(c2ccccc2)c2ccccc2)N2C(=O)[C@@H](Nc3nc4cc(O)ccc4[nH]3)C2SC1` (stereo not given in full), the MIC in [1] is less than 0.03 µg/mL; in test [2], 0.12 µg/mL (≈ 0.191 µM); in test [3] it was 0.25 µg/mL (≈ 0.399 µM); in test [4] it was more than 256 µg/mL; in [5], 0.25 µg/mL (≈ 0.399 µM); in test [6], 64 µg/mL (≈ 102 µM). Also, the MIC in [7] was 0.25 µg/mL (≈ 0.399 µM); in test [8], 4 µg/mL (≈ 6.38 µM); in [19] it was 0.5 µg/mL (≈ 0.798 µM); in [10] it was more than 256 µg/mL; in test [11], 16 µg/mL (≈ 25.5 µM); in test [12], 2 µg/mL (≈ 3.19 µM). Also, the MIC was 0.5 µg/mL (≈ 0.798 µM) in test [13]; 64 µg/mL (≈ 102 µM) in test [14]; 32 µg/mL (≈ 51.1 µM) in test [15]; 0.12 µg/mL (≈ 0.191 µM) in test [16]; 16 µg/mL (≈ 25.5 µM) in test [17]; 1 µg/mL (≈ 1.6 µM) in test [18].
Regarding `CC1=C(C(=O)OC(c2ccccc2)c2ccccc2)N2C(=O)[C@@H](NC3=NCCN3)C2SC1` (stereo not given in full), the MIC in test [1] came out at 2 µg/mL (≈ 4.46 µM); in test [2] it was 4 µg/mL (≈ 8.92 µM); in [3] it was 2 µg/mL (≈ 4.46 µM); in test [4] it was 4 µg/mL (≈ 8.92 µM); in [5], 2 µg/mL (≈ 4.46 µM); in [6] it was 4 µg/mL (≈ 8.92 µM). Moreover, the MIC in test [7] is 4 µg/mL (≈ 8.92 µM); in test [8], 4 µg/mL (≈ 8.92 µM); in test [19], 256 µg/mL (≈ 571 µM); in [10] it was more than 256 µg/mL; in test [11], more than 256 µg/mL; in test [12] it was more than 256 µg/mL. The MIC in [13] was 128 µg/mL (≈ 285 µM); in [14], more than 256 µg/mL; in test [15], 4 µg/mL (≈ 8.92 µM); in test [16] it was 2 µg/mL (≈ 4.46 µM); in test [17] it was more than 256 µg/mL; in test [18], 2 µg/mL (≈ 4.46 µM).
Turning to `CC(=O)OCC1=C(C(=O)OC(c2ccccc2)c2ccccc2)N2C(=O)[C@@H](Nc3nc4cc(F)ccc4[nH]3)C2SC1` (stereo not given in full), the MIC in test [1] was 0.12 µg/mL (≈ 0.21 µM); in test [2] it was 1 µg/mL (≈ 1.75 µM); in test [3], 4 µg/mL (≈ 6.99 µM); in test [4], more than 256 µg/mL; in [5], 4 µg/mL (≈ 6.99 µM); in [6] it was 256 µg/mL (≈ 447 µM). For the same compound, the MIC in [7] is 4 µg/mL (≈ 6.99 µM); in [8], 64 µg/mL (≈ 112 µM); in test [19], 16 µg/mL (≈ 27.9 µM); in test [10] it was more than 256 µg/mL; in test [11], 16 µg/mL (≈ 27.9 µM); in test [12], 2 µg/mL (≈ 3.49 µM). Moreover, the MIC in [13] is 2 µg/mL (≈ 3.49 µM); in test [14] it was 256 µg/mL (≈ 447 µM); in test [15], 256 µg/mL (≈ 447 µM); in [16], 1 µg/mL (≈ 1.75 µM); in test [17] it was more than 256 µg/mL; in test [18], 4 µg/mL (≈ 6.99 µM).
